# Assay results published in ChEMBL document CHEMBL1127605, “Synthesis of naphthalenesulfonic acid small molecules as selective inhibitors of the DNA polymerase and ribonuclease H activities of HIV-1 reverse transcriptase” (J Med Chem, 1994).
# Key:
# [1] = molecular target: Human immunodeficiency virus type 1 reverse transcriptase (Human immunodeficiency virus 1) (UniProt Q72547); assay: Inhibition of DNA polymerase activity of HIV-1 reverse transcriptase (at 50 uM)
# Method in brief: (§1)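 Recombinant HIV-1 RT (BH-10 proviral clone, E. coli-expressed, purified to homogeneity, ~66 kDa) preincubated 5 min at 30 °C with test compound (50 μM for DNA polymerase, 200 μM for RNase H); reaction started with substrate, 30 min at 37 °C; residual activity expressed relative to initial linear rate without drug.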
# [2] = molecular target: Human immunodeficiency virus type 1 reverse transcriptase (Human immunodeficiency virus 1) (UniProt Q72547); assay: Inhibition of Ribonuclease H activity of HIV-1 reverse transcriptase (at 200 uM); method in brief: as §1
# MT4 [3] = assay: 50% effective antiviral concentration was determined on HIV-1 (HTLV-IIIB) in MT-4 cells; assay type: functional, cell-based; conditions: Homo sapiens
# MT4 [4] = assay: 50% cytotoxic concentration was determined on HIV-1 (HTLV-IIIB) in MT-4 cells; assay type: functional; conditions: Homo sapiens
# [5] = molecular target: Human immunodeficiency virus type 1 reverse transcriptase (Human immunodeficiency virus 1, UniProt Q72547); assay: The 50% inhibitory concentration was measured as inhibition of Ribonuclease H activity of reverse transcriptase
Compound,Initial activity [1] [%],Initial activity [2] [%],EC50 (MT4 [3]) [µM],CC50 (MT4 [4]) [µM],IC50 [5] [µM]
O=C(CCCCCCCCC(=O)Nc1ccc(S(=O)(=O)O)c2cccc(S(=O)(=O)O)c12)Nc1ccc(S(=O)(=O)O)c2cccc(S(=O)(=O)O)c12,54,57,–,–,–
O=C(Nc1ccc(S(=O)(=O)O)c2cccc(S(=O)(=O)O)c12)c1ccc(C(=O)Nc2ccc(S(=O)(=O)O)c3cccc(S(=O)(=O)O)c23)cc1,90,92,–,–,–
O=C(Oc1cc(S(=O)(=O)O)cc2cc(S(=O)(=O)O)ccc12)c1ccc(-c2ccc(C(=O)Oc3cc(S(=O)(=O)O)cc4cc(S(=O)(=O)O)ccc34)cc2)cc1,0.2,0,81.5,> 500,14.4
CCCCCCCCCCCCCCCC(=O)Nc1ccc(S(=O)(=O)O)c2cccc(S(=O)(=O)O)c12,0.16,2.8,100,225,27.5
O=S(=O)(O)c1cccc2ccc(OS(=O)(=O)c3ccc(-c4ccc(S(=O)(=O)Oc5ccc6cccc(S(=O)(=O)O)c6c5)cc4)cc3)cc12,0,48,–,–,–
Cc1cc(C)c(S(=O)(=O)Oc2ccc3cccc(S(=O)(=O)O)c3c2)c(C)c1S(=O)(=O)Oc1ccc2cccc(S(=O)(=O)O)c2c1,13,23,42,228,–
CCCCCCCCCCCCCCCc1nc2c(cc(S(=O)(=O)O)c3ccccc32)o1,0.2,68,> 42,42,–
O=C(CCCCCCCCCCC(=O)Nc1ccc(S(=O)(=O)O)c2ccccc12)Nc1ccc(S(=O)(=O)O)c2ccccc12,100,32,260,> 500,–
O=C(O)c1cc(NS(=O)(=O)c2cccc3c(S(=O)(=O)Nc4cc(C(=O)O)c(O)c(S(=O)(=O)O)c4)cccc23)cc(S(=O)(=O)O)c1O,46,75,–,–,–
O=C(CCCCCCC(=O)Nc1ccc(S(=O)(=O)O)c2cccc(S(=O)(=O)O)c12)Nc1ccc(S(=O)(=O)O)c2cccc(S(=O)(=O)O)c12,100,84,–,–,–
Cc1cc(C)c(S(=O)(=O)Nc2cc(C(=O)O)c(O)c(S(=O)(=O)O)c2)c(C)c1S(=O)(=O)Nc1cc(C(=O)O)c(O)c(S(=O)(=O)O)c1,2,32,–,–,–
O=S(=O)(O)c1ccc2c(OS(=O)(=O)c3cccc4c(S(=O)(=O)Oc5cc(S(=O)(=O)O)cc6cc(S(=O)(=O)O)ccc56)cccc34)cc(S(=O)(=O)O)cc2c1,0,43,39,322,215
O=C(CCCCCCC(=O)Nc1ccc(S(=O)(=O)O)c2ccccc12)Nc1ccc(S(=O)(=O)O)c2ccccc12,90,59,–,–,–
CC(C)CCCC(C)C1CCC2C3CC=C4CC(OC(=O)Nc5cc(S(=O)(=O)O)cc6cc(S(=O)(=O)O)cc(O)c56)CC[C@]4(C)C3CC[C@]12C (stereo not given in full),0,0,> 500,> 500,–
CCCCCCCCCCCCCCCC(=O)Nc1c(O)cc(S(=O)(=O)O)c2ccccc12,0.02,3,> 21,21,47.6
CCCCCCCCCCCCCCCC(=O)Oc1cc(S(=O)(=O)O)c2ccccc2c1N,6.5,7.5,> 38,38,–
O=S(=O)(O)c1cccc2ccc(OS(=O)(=O)c3cccc4c(S(=O)(=O)Oc5ccc6cccc(S(=O)(=O)O)c6c5)cccc34)cc12,25,17,–,–,–
Nc1ccc(S(=O)(=O)O)c2ccccc12,100,88,–,–,–
CCCCCCCCCCCCCCCC(=O)Nc1c(OC(=O)CCCCCCCCCCCCCCC)cc(S(=O)(=O)O)c2ccccc12,0.03,5.3,> 41,41,–
Nc1ccc(S(=O)(=O)O)c2cccc(S(=O)(=O)O)c12,100,100,–,–,–
O=C(CCCCCCCCC(=O)Nc1ccc(S(=O)(=O)O)c2ccccc12)Nc1ccc(S(=O)(=O)O)c2ccccc12,94,70,–,–,–
CCCCCCCCCCCCCCCC(=O)Oc1cc(S(=O)(=O)O)cc2cc(S(=O)(=O)O)cc(OC(=O)CCCCCCCCCCCCCCC)c12,0,27,–,–,–
O=C(CCCCCCCCCCC(=O)Nc1ccc(S(=O)(=O)O)c2cccc(S(=O)(=O)O)c12)Nc1ccc(S(=O)(=O)O)c2cccc(S(=O)(=O)O)c12,13,16,–,–,–
CCCCCCCCCCCCCCCC(=O)Nc1ccc(S(=O)(=O)O)c2ccccc12,100,98,> 47,47,–
O=S(=O)(O)c1cc(S(=O)(=O)O)c2cc(NS(=O)(=O)c3ccc(-c4ccc(S(=O)(=O)Nc5ccc6cc(S(=O)(=O)O)cc(S(=O)(=O)O)c6c5)cc4)cc3)ccc2c1,0.9,28,–,–,–
O=S(=O)(O)c1cc(S(=O)(=O)O)c2cc(NS(=O)(=O)c3cccc4c(S(=O)(=O)Nc5ccc6cc(S(=O)(=O)O)cc(S(=O)(=O)O)c6c5)cccc34)ccc2c1,16,51,–,–,–
O=C(CCCCCCCCC(=O)Nc1cc(S(=O)(=O)O)cc2cc(S(=O)(=O)O)cc(O)c12)Nc1cc(S(=O)(=O)O)cc2cc(S(=O)(=O)O)cc(O)c12,0,30,–,–,–
